Where no end group is shown, it is not given here.
Assays:
[1] = test system: Staphylococcus aureus (S. aureus) (NCTC 10788); experiment: MIC/MBC determination; assay type: cell-based; conditions: 37 °C, 20 h; for MBC: 10 µl from MIC wells on MHA, no colony growth; for MIC: MHB, 5 × 10^5 CFU/ml, read at 550 nm
In short: (§1)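 Bacteria grown overnight at 37 °C in MHB and diluted to 5 × 10^5 CFU/ml. Peptide stocks in PBS, two-fold from 51200 µM to 100 µM, added 1 µl per 99 µl suspension. Norfloxacin (20 mg/l) was the positive control. After 20 h at 37 °C, OD 550 nm read; MIC = no apparent growth. For MBC, 10 µl from MIC and higher wells spotted on MHA, 37 °C 20 h; lowest without colonies.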

[2] = test system: Escherichia coli (E. coli) (ATCC 8739); experiment: MIC/MBC determination; assay type: cell-based; conditions: 37 °C, 20 h; for MBC: 10 µl from MIC wells on MHA, no colony growth; for MIC: MHB, 5 × 10^5 CFU/ml, read at 550 nm
In short: as §1

MRSA (NCTC 12493) [3] = experiment: MIC/MBC determination; assay type: cell-based, Methicillin-resistant Staphylococcus aureus; conditions: 37 °C, 20 h; for MBC: 10 µl from MIC wells on MHA, no colony growth; for MIC: MHB, 5 × 10^5 CFU/ml, read at 550 nm
In short: as §1

[4] = test system: Klebsiella pneumoniae (K. pneumoniae) (ATCC 43816); experiment: MIC/MBC determination; assay type: cell-based; conditions: 37 °C, 20 h; for MBC: 10 µl from MIC wells on MHA, no colony growth; for MIC: MHB, 5 × 10^5 CFU/ml, read at 550 nm
In short: as §1

[5] = test system: Enterococcus faecium (E. faecium) (NTCC-12697); experiment: MIC/MBC determination; assay type: cell-based; conditions: 37 °C, 20 h; for MBC: 10 µl from MIC wells on MHA, no colony growth; for MIC: MHB, 5 × 10^5 CFU/ml, read at 550 nm
In short: as §1

[6] = test system: Pseudomonas aeruginosa (P. aeruginosa) (ATCC 9027); experiment: MIC/MBC determination; assay type: cell-based; conditions: 37 °C, 20 h; for MBC: 10 µl from MIC wells on MHA, no colony growth; for MIC: MHB, 5 × 10^5 CFU/ml, read at 550 nm
In short: as §1

MRSA (BO38 V1S1 A) = experiment: MIC/MBC determination; assay type: cell-based, Methicillin-resistant Staphylococcus aureus; conditions: 37 °C, 20 h; for MBC: 10 µl from MIC wells on MHA, no colony growth; for MIC: MHB, 5 × 10^5 CFU/ml, read at 550 nm
In short: as §1

MRSA (BO42 V2E1 A) = experiment: MIC/MBC determination; assay type: cell-based, Methicillin-resistant Staphylococcus aureus; conditions: 37 °C, 20 h; for MBC: 10 µl from MIC wells on MHA, no colony growth; for MIC: MHB, 5 × 10^5 CFU/ml, read at 550 nm
In short: as §1

MRSA (ATCC BAA 1707) = experiment: MIC/MBC determination; assay type: cell-based, Methicillin-resistant Staphylococcus aureus; conditions: 37 °C, 20 h; for MBC: 10 µl from MIC wells on MHA, no colony growth; for MIC: MHB, 5 × 10^5 CFU/ml, read at 550 nm
In short: as §1

S. aureus (NCTC 10788) = experiment: Condition sensitivity assay; assay type: cell-based, Staphylococcus aureus
MRSA (NCTC 12493) [7] = experiment: Condition sensitivity assay; assay type: cell-based, Methicillin-resistant Staphylococcus aureus
[8] = test system: human keratinocyte cell line HaCaT; experiment: Lactate dehydrogenase; assay type: cell-based; conditions: HaCaT cells, 100 μM peptide, 24 h, compared to the positive control
In short: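 Peptide added at 100 µM to 1 µM for 24 h. Lysis buffer gave maximum LDH; after 45 min, supernatant reacted 30 min dark at room temperature, then stopped. Absorbance read at 490 and 680 nm. Release expressed as percent of 1% Triton X-100, PBS negative; nine replicates from three experiments, mean ± SEM.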

Row | Substance | MBC [1] | MIC [1] | MBC [2] | MIC [2] | MBC (MRSA (NCTC 12493) [3]) | MIC (MRSA (NCTC 12493) [3]) | MBC [4] | MIC [4] | MBC [5] | MIC [5] | MBC [6] | MIC [6] | MBC (MRSA (BO38 V1S1 A)) | MIC (MRSA (BO38 V1S1 A)) | MBC (MRSA (BO42 V2E1 A)) | MIC (MRSA (BO42 V2E1 A)) | MBC (MRSA (ATCC BAA 1707)) | MIC (MRSA (ATCC BAA 1707)) | MIC (S. aureus (NCTC 10788); MHB with 6 μM NH4Cl) | MIC (S. aureus (NCTC 10788); MHB with 1 mM MgCl2) | further results
1 | GVIFNALK-NH2 [GV8] | > 512 µM | > 512 µM | > 512 µM | > 512 µM | > 512 µM | > 512 µM | > 512 µM | > 512 µM | > 512 µM | > 512 µM | > 512 µM | > 512 µM | > 512 µM | > 512 µM | > 512 µM | > 512 µM | > 512 µM | > 512 µM |  |  | 
2 | GVIFNALKGVAK-NH2 [GV12] | > 512 µM | > 512 µM | > 512 µM | > 512 µM | > 512 µM | > 512 µM | > 512 µM | > 512 µM | > 512 µM | > 512 µM | > 512 µM | > 512 µM | > 512 µM | > 512 µM | > 512 µM | > 512 µM | > 512 µM | > 512 µM |  |  | 
3 | GVIFNALKGVAKTVAAQLLK-NH2 [GV20] | 8 µM | 4 µM | 32 µM | 8 µM | 8 µM | 8 µM | 64 µM | 32 µM | 64 µM | 16 µM | 64 µM | 32 µM | 32 µM | 16 µM | 64 µM | 32 µM | 32 µM | 16 µM | 4 µM | 4 µM | MIC (S. aureus (NCTC 10788); MHB with 2.5 mM CaCl2): 4 µM; MIC (S. aureus (NCTC 10788); MHB with 4 mM FeCl3): 4 µM; MIC (S. aureus (NCTC 10788); MHB with 4.5 mM KCl): 8 µM; MIC (S. aureus (NCTC 10788); MHB with 8 mM ZnCl2): 4 µM; MIC (S. aureus (NCTC 10788); MHB with 150 mM NaCl): 4 µM; MIC (S. aureus (NCTC 10788); MHB with 10% horse serum): 8 µM; MIC (S. aureus (NCTC 10788); PBS (no added salt)): 4 µM; MIC (MRSA (NCTC 12493) [7]; MHB with 6 μM NH4Cl): 8 µM; MIC (MRSA (NCTC 12493) [7]; MHB with 1 mM MgCl2): 8 µM; MIC (MRSA (NCTC 12493) [7]; MHB with 2.5 mM CaCl2): 16 µM; MIC (MRSA (NCTC 12493) [7]; MHB with 4 mM FeCl3): 8 µM; MIC (MRSA (NCTC 12493) [7]; MHB with 4.5 mM KCl): 16 µM; MIC (MRSA (NCTC 12493) [7]; MHB with 8 mM ZnCl2): 8 µM; MIC (MRSA (NCTC 12493) [7]; MHB with 150 mM NaCl): 8 µM; MIC (MRSA (NCTC 12493) [7]; MHB with 10% horse serum): 16 µM; MIC (MRSA (NCTC 12493) [7]; PBS (no added salt)): 8 µM
4 | GVIFNALKGVAKTVAAQLLKK-NH2 [GV21] | 4 µM | 2 µM | 8 µM | 4 µM | 4 µM | 4 µM | 16 µM | 16 µM | 8 µM | 4 µM | 16 µM | 16 µM | 8 µM | 8 µM | 16 µM | 8 µM | 8 µM | 4 µM | 2 µM | 2 µM | LDH release rate (maximum) [8]: 22.36%; MIC (S. aureus (NCTC 10788); MHB with 2.5 mM CaCl2): 2 µM; MIC (S. aureus (NCTC 10788); MHB with 4 mM FeCl3): 2 µM; MIC (S. aureus (NCTC 10788); MHB with 4.5 mM KCl): 2 µM; MIC (S. aureus (NCTC 10788); MHB with 8 mM ZnCl2): 2 µM; MIC (S. aureus (NCTC 10788); MHB with 150 mM NaCl): 2 µM; MIC (S. aureus (NCTC 10788); MHB with 10% horse serum): 2 µM; MIC (S. aureus (NCTC 10788); PBS (no added salt)): 2 µM; MIC (MRSA (NCTC 12493) [7]; MHB with 6 μM NH4Cl): 4 µM; MIC (MRSA (NCTC 12493) [7]; MHB with 1 mM MgCl2): 4 µM; MIC (MRSA (NCTC 12493) [7]; MHB with 2.5 mM CaCl2): 4 µM; MIC (MRSA (NCTC 12493) [7]; MHB with 4 mM FeCl3): 4 µM; MIC (MRSA (NCTC 12493) [7]; MHB with 4.5 mM KCl): 4 µM; MIC (MRSA (NCTC 12493) [7]; MHB with 8 mM ZnCl2): 4 µM; MIC (MRSA (NCTC 12493) [7]; MHB with 150 mM NaCl): 4 µM; MIC (MRSA (NCTC 12493) [7]; MHB with 10% horse serum): 4 µM; MIC (MRSA (NCTC 12493) [7]; PBS (no added salt)): 4 µM
5 | GVIFNALKGVAKTVAAQLLKKAR-NH2 [GV23] | 16 µM | 2 µM | 8 µM | 4 µM | 2 µM | 2 µM | 64 µM | 32 µM | 16 µM | 16 µM | 16 µM | 16 µM | 8 µM | 2 µM | 8 µM | 8 µM | 8 µM | 8 µM | 2 µM | 2 µM | MIC (S. aureus (NCTC 10788); MHB with 2.5 mM CaCl2): 2 µM; MIC (S. aureus (NCTC 10788); MHB with 4 mM FeCl3): 2 µM; MIC (S. aureus (NCTC 10788); MHB with 4.5 mM KCl): 2 µM; MIC (S. aureus (NCTC 10788); MHB with 8 mM ZnCl2): 2 µM; MIC (S. aureus (NCTC 10788); MHB with 150 mM NaCl): 2 µM; MIC (S. aureus (NCTC 10788); MHB with 10% horse serum): 2 µM; MIC (S. aureus (NCTC 10788); PBS (no added salt)): 2 µM; MIC (MRSA (NCTC 12493) [7]; MHB with 6 μM NH4Cl): 4 µM; MIC (MRSA (NCTC 12493) [7]; MHB with 1 mM MgCl2): 4 µM; MIC (MRSA (NCTC 12493) [7]; MHB with 2.5 mM CaCl2): 2 µM; MIC (MRSA (NCTC 12493) [7]; MHB with 4 mM FeCl3): 2 µM; MIC (MRSA (NCTC 12493) [7]; MHB with 4.5 mM KCl): 2 µM; MIC (MRSA (NCTC 12493) [7]; MHB with 8 mM ZnCl2): 2 µM; MIC (MRSA (NCTC 12493) [7]; MHB with 150 mM NaCl): 2 µM; MIC (MRSA (NCTC 12493) [7]; MHB with 10% horse serum): 2 µM; MIC (MRSA (NCTC 12493) [7]; PBS (no added salt)): 2 µM
6 | TVAAQLLKKAR-NH2 [GV11] | > 512 µM | > 512 µM | > 512 µM | > 512 µM | > 512 µM | > 512 µM | > 512 µM | > 512 µM | > 512 µM | > 512 µM | > 512 µM | > 512 µM | > 512 µM | > 512 µM | > 512 µM | > 512 µM | > 512 µM | > 512 µM |  |  | 
